Experimental data taken from ChEMBL document CHEMBL3596173, “Structural Requirements for CNS Active Opioid Glycopeptides” (J Med Chem, 2015).
pKi: −log10 of the molar value. Starred links: 1 amine or outer side, 2 acyl side, 3 side chain; linkers in the order of their positions; H or OH if unused. Positions of bridges follow the written chain, without caps; N, C: chain ends. Non-standard residues stand in square brackets, D forms with d. Residues, ends and D or L forms follow the SMILES beside them. *: point of attachment. X1 = OC[C@H]1O[C@@H](O[C@H]2[C@H](O)[C@@H](O)[C@H](*)O[C@@H]2CO)[C@H](O)[C@@H](O)[C@@H]1O; βGlc = OC[C@H]1O[C@@H](*)[C@H](O)[C@@H](O)[C@@H]1O; dPen = CC(C)(S)[C@@H](N)C(=O)O; CH2CH2 = C(C[*:2])[*:1]; Aib = CC(C)(N)C(=O)O; Ava = NCCCCC(=O)O; GABA = NCCCC(=O)O

Key:
Mus musculus [1] = assay: Antinociceptive activity in icv dosed CD-1 mouse by 55 degC warm water tail-flick test; assay type: functional
Procedure, shortened: (§1)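 Male CD-1 mice (27−30 g), 8−10 per group. Compound in distilled water, given icv under light ether anaesthesia, 2 mm caudal and 2 mm lateral from bregma. 55 °C warm-water tail-flick: baseline latency taken first, and mice not responding within 5 s excluded. Retested at various times after dosing. %Antinociception = 100(test − control latency)/(10 − control latency). A50 doses derived.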

[2] = molecular target: T1, Delta-type opioid receptor (Homo sapiens, UniProt P41143); assay: Displacement of [3H]-naltrindole from human delta opioid receptor expressed in CHO cells after 3 hrs by scintillation counting analysis; assay type: cell-based
T1 sequence (P41143 whole entry): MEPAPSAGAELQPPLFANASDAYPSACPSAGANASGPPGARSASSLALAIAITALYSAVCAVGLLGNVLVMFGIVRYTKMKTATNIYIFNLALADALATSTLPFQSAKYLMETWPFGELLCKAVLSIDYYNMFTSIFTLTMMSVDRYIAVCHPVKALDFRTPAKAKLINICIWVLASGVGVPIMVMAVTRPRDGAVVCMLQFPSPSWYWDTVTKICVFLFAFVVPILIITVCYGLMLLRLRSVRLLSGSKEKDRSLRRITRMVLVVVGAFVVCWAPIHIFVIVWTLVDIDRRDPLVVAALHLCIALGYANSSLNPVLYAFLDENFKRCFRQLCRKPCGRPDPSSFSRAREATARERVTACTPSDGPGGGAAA
Procedure, shortened: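 Binding used CHO-cell membranes bearing human δ receptor and 0.2 nM (final) [3H]naltrindole, incubated 3 h at 25 °C in 50 mM Tris-HCl pH 7.5. Nonspecific binding was defined with 100 μM naloxone. Samples were glass-fiber filtered, washed with cold buffer and scintillation counted. IC50 came from a log-probit least-squares fit and was converted to Ki as IC50/(1+S).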

[3] = molecular target: T2, Kappa-type opioid receptor (Homo sapiens, UniProt P41145); assay: Displacement of [3H]-U69593 from human kappa opioid receptor expressed in CHO cells after 60 mins by scintillation counting analysis; assay type: cell-based
T2 sequence (P41145 whole entry): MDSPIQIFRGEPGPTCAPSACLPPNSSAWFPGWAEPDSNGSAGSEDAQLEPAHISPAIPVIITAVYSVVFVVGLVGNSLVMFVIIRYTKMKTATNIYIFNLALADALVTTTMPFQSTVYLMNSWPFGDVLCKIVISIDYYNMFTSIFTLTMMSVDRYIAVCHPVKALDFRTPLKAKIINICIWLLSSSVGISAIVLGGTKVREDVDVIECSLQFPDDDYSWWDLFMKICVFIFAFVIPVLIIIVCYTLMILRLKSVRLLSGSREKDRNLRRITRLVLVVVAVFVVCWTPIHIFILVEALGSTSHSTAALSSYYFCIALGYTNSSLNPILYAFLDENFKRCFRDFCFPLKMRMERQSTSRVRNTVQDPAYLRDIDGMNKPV
Procedure, shortened: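 Human κ receptor stably expressed in CHO cells was used as a membrane prep. It was incubated with 1 nM (final) [3H]U69,593 for 60 min at 25 °C in 50 mM Tris-HCl pH 7.5, with 10 μM naloxone defining nonspecific binding. Samples were filtered through glass-fiber filters presoaked ≥30 min in 0.1% polyethylenimine, washed cold and scintillation counted. Ki was derived from a log-probit IC50 via IC50/(1+S).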

Mus musculus [4] = assay: Antinociceptive activity in iv dosed CD-1 mouse by 55 degC warm water tail-flick test; assay type: functional
Procedure, shortened: (§2)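 Male CD-1 mice (27−30 g), 8−10 per group. Compound in 0.9% saline, injected into the tail vein at 0.1 mL/10 g after the vein was dilated in 40 °C water. Tail immersion in 55 °C water, with baseline latency first and 5 s non-responders excluded. Tested at intervals post-dose. %Antinociception = 100(test − control latency)/(10 − control latency). A50 values obtained.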

Mu-type opioid receptor = Mu-type opioid receptor (Homo sapiens, UniProt P35372); assay: Displacement of [3H]-DAMGO from human mu opioid receptor expressed in CHO cells after 60 mins by scintillation counting analysis; assay type: cell-based
Mu-type opioid receptor, sequence (P35372 whole entry): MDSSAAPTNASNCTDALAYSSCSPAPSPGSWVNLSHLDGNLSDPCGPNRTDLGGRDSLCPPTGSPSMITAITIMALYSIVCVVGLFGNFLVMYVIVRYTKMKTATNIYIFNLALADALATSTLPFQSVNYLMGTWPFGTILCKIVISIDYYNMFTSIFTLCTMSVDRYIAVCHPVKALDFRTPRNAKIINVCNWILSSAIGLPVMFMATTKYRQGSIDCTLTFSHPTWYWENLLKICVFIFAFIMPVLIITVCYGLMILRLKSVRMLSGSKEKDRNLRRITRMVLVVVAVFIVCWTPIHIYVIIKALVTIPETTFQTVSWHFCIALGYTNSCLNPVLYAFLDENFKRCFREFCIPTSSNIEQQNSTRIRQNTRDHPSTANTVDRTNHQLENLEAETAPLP
Procedure, shortened: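 Membranes from CHO cells stably expressing human μ receptor were incubated with 0.25 nM (final) [3H]DAMGO in 50 mM Tris-HCl pH 7.5 for 60 min at 25 °C. Bound radioligand was separated by glass-fiber filtration with cold buffer washes and counted by scintillation. IC50 came from a least-squares log-probit fit, and Ki from IC50/(1+S).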

[5] = molecular target: T2, Kappa-type opioid receptor; assay: Displacement of [3H]-U69593 from human kappa opioid receptor expressed in CHO cells at 10 uM after 60 mins by scintillation counting analysis […]; assay type: cell-based
[6] = molecular target: T1, Delta-type opioid receptor; assay: Displacement of [3H]-naltrindole from human delta opioid receptor expressed in CHO cells at 10 uM after 3 hrs by scintillation counting analysis relative to control; assay type: cell-based
Mus musculus [7] = assay: Antinociceptive activity in iv dosed ICR mouse by 55 degC warm water tail-flick test; assay type: functional
Mus musculus [8] = assay: Antinociceptive activity in icv dosed ICR mouse by 55 degC warm water tail-flick test; assay type: functional
Mus musculus [9] = assay: Antinociceptive activity in iv dosed CD-1 mouse assessed as time duration of activity by 55 degC warm water tail-flick test; assay type: functional; procedure, shortened: as §2
Mus musculus [10] = assay: Antinociceptive activity in iv dosed CD-1 mouse assessed as time required to show maximum activity by 55 degC warm water tail-flick test; assay type: functional; procedure, shortened: as §2
Mus musculus [11] = assay: Antinociceptive activity in icv dosed CD-1 mouse assessed as time required to show maximum activity by 55 degC warm water tail-flick test; assay type: functional; procedure, shortened: as §1
Mus musculus [12] = assay: Antinociceptive activity in icv dosed CD-1 mouse assessed as time duration of activity by 55 degC warm water tail-flick test; assay type: functional; procedure, shortened: as §1
[13] = molecular target: T1, Delta-type opioid receptor; assay: Binding affinity to delta opioid receptor (unknown origin)
Procedure, shortened: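 Membranes from CHO cells stably expressing the human δ-opioid receptor. Incubated 3 h at 25 °C with 0.2 nM [3H]naltrindole in 50 mM Tris-HCl, pH 7.5. Nonspecific binding with 100 μM naloxone. Glass-fibre filtration, cold-buffer washes, scintillation counting. IC50 from log-probit least-squares fit, converted to Ki.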

[14] = molecular target: T2, Kappa-type opioid receptor; assay: Binding affinity to kappa opioid receptor (unknown origin)
Procedure, shortened: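 CHO cell membranes stably expressing the human κ-opioid receptor. Incubated with 1 nM [3H]U69,593 for 60 min at 25 °C in 50 mM Tris-HCl, pH 7.5. Naloxone 10 μM defined nonspecific binding. Filters presoaked at least 30 min in 0.1% polyethylenimine, then washed and counted. Ki calculated from IC50 (log-probit fit).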

CC(C)C[C@H](NC(=O)[C@H](CO)NC(=O)CCCNC(=O)[C@H](CC(C)C)NC(=O)[C@H](Cc1ccccc1)NC(=O)CNC(=O)[C@@H](NC(=O)[C@@H](N)Cc1ccc(O)cc1)[C@@H](C)O)C(N)=O (H-YTGFL[GABA]SL-NH2)
A50 (Mus musculus [1]): 0.06 nmol
pKi [2]: 8.18
pKi [3]: 7.41
A50 (Mus musculus [4]): >11.3 µmol/kg
pKi (Mu-type opioid receptor): 8.42

CC(C)C[C@H](NC(=O)[C@H](CO[C@@H]1O[C@H](CO)[C@@H](O)[C@H](O)[C@H]1O)NC(=O)[C@H](CCCCN)NC(=O)[C@H](CC(C)C)NC(=O)[C@H](C)NC(=O)[C@H](CCC(=O)O)NC(=O)[C@H](CCC(=O)O)NC(=O)C(C)(C)NC(=O)[C@H](CC(C)C)NC(=O)[C@H](CC(N)=O)NC(=O)CNC(=O)CNC(=O)[C@H](Cc1ccccc1)N(C)C(=O)CNC(=O)[C@@H](C)NC(=O)[C@@H](N)Cc1ccc(O)cc1)C(N)=O
Activity [5]: 0%
Activity [6]: 0%

CC(C)C[C@H](NC(=O)[C@H](Cc1ccccc1)NC(=O)CNC(=O)[C@@H](NC(=O)[C@@H](N)Cc1ccc(O)cc1)[C@@H](C)O)C(=O)N[C@@H](CO[C@@H]1O[C@H](CO)[C@@H](O[C@@H]2O[C@H](CO)[C@@H](O)[C@H](O)[C@H]2O)[C@H](O)[C@H]1O)C(N)=O (H-YTGFLS(X1)-NH2)
pKi [2]: 8.04
pKi [3]: 7.38
A50 (Mus musculus [7]): 4.07 µmol/kg
pKi (Mu-type opioid receptor): 8.30
A50 (Mus musculus [8]): 0.018 nmol

CC(C)C[C@H](NC(=O)[C@H](CO[C@@H]1O[C@H](CO)[C@@H](O)[C@H](O)[C@H]1O)NC(=O)[C@H](CCCCN)NC(=O)[C@H](CC(C)C)NC(=O)[C@H](C)NC(=O)[C@H](CC(N)=O)NC(=O)[C@H](CCC(=O)O)NC(=O)C(C)(C)NC(=O)[C@H](CC(C)C)NC(=O)[C@H](CC(N)=O)NC(=O)CNC(=O)CNC(=O)[C@H](Cc1ccccc1)N(C)C(=O)CNC(=O)[C@@H](C)NC(=O)[C@@H](N)Cc1ccc(O)cc1)C(N)=O
Activity [5]: 0%
pKi (Mu-type opioid receptor): 5.92
Activity [6]: 0%

CC(C)C[C@H](NC(=O)[C@H](CO[C@@H]1O[C@H](CO)[C@@H](O[C@@H]2O[C@H](CO)[C@@H](O)[C@H](O)[C@H]2O)[C@H](O)[C@H]1O)NC(=O)[C@H](CCCCN)NC(=O)[C@H](CC(C)C)NC(=O)[C@H](C)NC(=O)[C@H](CCCCN)NC(=O)[C@H](CCC(=O)O)NC(=O)C(C)(C)NC(=O)[C@H](CC(C)C)NC(=O)[C@H](CC(N)=O)NC(=O)CCCNC(=O)[C@H](CC(C)C)NC(=O)[C@H](Cc1ccccc1)NC(=O)CNC(=O)[C@@H](NC(=O)[C@@H](N)Cc1ccc(O)cc1)[C@@H](C)O)C(N)=O (H-YTGFL[GABA]NL[Aib]EKALKS(X1)L-NH2)
A50 (Mus musculus [1]): 0.165 nmol
pKi [2]: 7.77
pKi [3]: 7.28
Time (Mus musculus [9]): 180 min
A50 (Mus musculus [4]): 1.13 µmol/kg
pKi (Mu-type opioid receptor): 7.89

CC(C)C[C@H](NC(=O)[C@H](CO[C@@H]1O[C@H](CO)[C@@H](O)[C@H](O)[C@H]1O)NC(=O)[C@H](CCCCN)NC(=O)[C@H](CC(C)C)NC(=O)[C@H](C)NC(=O)[C@H](CCCCN)NC(=O)[C@H](CCC(=O)O)NC(=O)C(C)(C)NC(=O)[C@H](CC(C)C)NC(=O)[C@H](CC(N)=O)NC(=O)[C@@H]1CCCN1C(=O)[C@H](CC(C)C)NC(=O)[C@H](Cc1ccccc1)NC(=O)CNC(=O)[C@@H](NC(=O)[C@@H](N)Cc1ccc(O)cc1)[C@@H](C)O)C(N)=O
A50 (Mus musculus [1]): 0.739 nmol
Time (Mus musculus [10]): 30 min
pKi [2]: 8.44
Time (Mus musculus [11]): 10 min
pKi [3]: 8.64
A50 (Mus musculus [4]): 0.36 µmol/kg
pKi (Mu-type opioid receptor): 8.59

CC(C)C[C@H](NC(=O)[C@H](CO[C@@H]1O[C@H](CO)[C@@H](O)[C@H](O)[C@H]1O)NC(=O)[C@H](CCCCN)NC(=O)[C@H](CC(C)C)NC(=O)[C@H](C)NC(=O)[C@H](CCCCN)NC(=O)[C@H](CCC(=O)O)NC(=O)C(C)(C)NC(=O)[C@H](CC(C)C)NC(=O)[C@H](CC(N)=O)NC(=O)CCCNC(=O)[C@H](CC(C)C)NC(=O)[C@H](Cc1ccccc1)NC(=O)CNC(=O)[C@@H](NC(=O)[C@@H](N)Cc1ccc(O)cc1)[C@@H](C)O)C(N)=O (H-YTGFL[GABA]NL[Aib]EKALKS(βGlc)L-NH2)
A50 (Mus musculus [1]): 0.046 nmol
Time (Mus musculus [10]): 30 min
Time (Mus musculus [12]): 90 min
pKi [2]: 8.38
Time (Mus musculus [11]): 10 min
pKi [3]: 7.96
A50 (Mus musculus [4]): 0.31 µmol/kg
pKi (Mu-type opioid receptor): 8.37

CC1(C)SCCSC[C@@H](NC(=O)[C@@H](N)Cc2ccc(O)cc2)C(=O)N[C@@H](Cc2ccccc2)C(=O)N[C@H]1C(N)=O (H-Y[dC]F[dPen]-NH2; linker 2-4 via CH2CH2)
pKi [13]: 7.61
pKi [14]: 5.70

CC(C)C[C@H](NC(=O)[C@H](CO[C@@H]1O[C@H](CO)[C@@H](O)[C@H](O)[C@H]1O)NC(=O)[C@H](CCCCN)NC(=O)[C@H](CC(C)C)NC(=O)[C@H](C)NC(=O)[C@H](CCCCN)NC(=O)[C@H](CCC(=O)O)NC(=O)C(C)(C)NC(=O)[C@H](CC(C)C)NC(=O)[C@H](CC(N)=O)NC(=O)CCCCNC(=O)[C@H](CC(C)C)NC(=O)[C@H](Cc1ccccc1)NC(=O)CNC(=O)[C@@H](NC(=O)[C@@H](N)Cc1ccc(O)cc1)[C@@H](C)O)C(N)=O (H-YTGFL[Ava]NL[Aib]EKALKS(βGlc)L-NH2)
A50 (Mus musculus [1]): 0.371 nmol
Time (Mus musculus [10]): 30 min
pKi [2]: 8.42
Time (Mus musculus [11]): 10 min
pKi [3]: 7.92
A50 (Mus musculus [4]): 0.36 µmol/kg
pKi (Mu-type opioid receptor): 8.85

CC(C)C[C@H](NC(=O)[C@H](CO[C@@H]1O[C@H](CO)[C@@H](O)[C@H](O)[C@H]1O)NC(=O)CCCNC(=O)[C@H](CC(C)C)NC(=O)[C@H](Cc1ccccc1)NC(=O)CNC(=O)[C@@H](NC(=O)[C@@H](N)Cc1ccc(O)cc1)[C@@H](C)O)C(N)=O (H-YTGFL[GABA]S(βGlc)L-NH2)
A50 (Mus musculus [1]): 0.06 nmol
pKi [2]: 7.82
pKi [3]: 7.15
A50 (Mus musculus [4]): 2.54 µmol/kg
pKi (Mu-type opioid receptor): 8.18

CC(C)C[C@H](NC(=O)[C@H](CO[C@@H]1O[C@H](CO)[C@@H](O)[C@H](O)[C@H]1O)NC(=O)[C@H](CCCCN)NC(=O)[C@H](CC(C)C)NC(=O)[C@H](C)NC(=O)[C@H](CC(N)=O)NC(=O)[C@H](CC(N)=O)NC(=O)C(C)(C)NC(=O)[C@H](CC(C)C)NC(=O)[C@H](CC(N)=O)NC(=O)CNC(=O)CNC(=O)[C@H](Cc1ccccc1)N(C)C(=O)CNC(=O)[C@@H](C)NC(=O)[C@@H](N)Cc1ccc(O)cc1)C(N)=O
Activity [5]: 16%
pKi (Mu-type opioid receptor): 6.92
Activity [6]: 0%
